Apaf-1 inh: human Apaf-1 inhibition; O14727; hit rate 0.71% among 330,000; inhibition, % at 20 µM; reconstituted apoptosome caspase-3 activity, DEVD-Rh110 fluorescence; active = inhibition of at least 40% at 20 µM;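 also: plate controls were DMSO wells for no effect and DEVD-CHO caspase inhibitor wells for full effect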
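Material: reconstituted apoptosome with Apaf-1, cytochrome c, caspase-9, procaspase-3, dATP. Technique: Rh110 fluorescence intensity. Buffer or medium: pH 7.5 Hepes buffer with CHAPS, BSA, DTT. Times: 30 min plus 50 min, RT.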
SENP8 block-1: SENP8 (human) protease inhibition; Q96LD8; recombinant SENP8, Nedd8 substrate fluorescence; inhibition, % at 20 µM; hit rate 0.64% among 360,000; AID 602440; in the data active = inhibition mostly above about 40%, no sharp cut-off; inactive = mostly below about 27%
SENP8 block-2: SENP8 protease inhibition | purified SENP8, Z-RLRGG-aminoluciferin cleavage, luminescence | Q96LD8 | inhibition, % at 10 µM | hit rate 1.2% among 330,000; in the data active = inhibition above about 50%
SENP7 inh: SENP7 protease inhibition; inhibition, % at 5 µM; Q9BQF6; AID 434973; recombinant SENP7, Z-RLRGG-aminoluciferin luminescence, 40 min; hit rate 1.5% among 330,000;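 active = inhibition above about 50% at the single test dose, limit read from the data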;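 also: plate controls were DMSO with enzyme for no effect and no enzyme buffer wells for full effect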
UBC13 polyUb: human UBC13 polyubiquitination inhibition. UBC13 polyubiquitin chain formation, TR-FRET. inhibition, % at 20 µM. hit rate 0.47% among 330,000. AID 485273; in the data active = inhibition above about 45%, passing the limit was not always enough
Target sequence (P61088 whole entry, looked up): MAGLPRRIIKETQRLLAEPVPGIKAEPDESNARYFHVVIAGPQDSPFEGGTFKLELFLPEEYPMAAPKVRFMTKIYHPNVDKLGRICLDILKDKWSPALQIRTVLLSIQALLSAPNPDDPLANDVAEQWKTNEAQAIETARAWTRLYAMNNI
SENP6 inh: inhibitors of human SENP6 protease; Q9GZR1; Recombinant SENP6 catalytic domain, aminoluciferin luminescence; inhibition, % at 10 µM; hit rate 1.8% among 330,000; AID 2599;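 active = inhibition above about 50% at the single tested dose, limit read from the data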;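 also: plate controls were DMSO wells with enzyme for no effect and DMSO wells lacking enzyme for full effect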
SENP8 confirm: confirmation of human SENP8 protease inhibitors | shares compounds with SENP7 inh | Recombinant SENP8, Z-RLRGG-aminoluciferin luminescence, 60 min | inhibition, % at 12.5 µM | hit rate 40% among 6,200;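 active = mean inhibition across replicates above about 50%, limit read from the data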
SENP6 confirm: confirmation of human SENP6 protease inhibitors; shares compounds with SENP7 inh; recombinant SENP6, Z-RLRGG-aminoluciferin luminescence; inhibition, % at 12.5 µM; hit rate 58% among 6,200; AID 488915
SENP7 conf: confirmation of human SENP7 protease inhibitors | recombinant SENP7, Z-RLRGG-aminoluciferin luminescence, 40 min | hit rate 69% among 6,200 | inhibition, % at 12.5 µM | shares compounds with SENP7 inh
Casp3 select: selectivity test for SENP inhibitors: human caspase-3 inhibition | inhibition, % at 12.5 µM | shares compounds with SENP7 inh | hit rate 60% among 6,200 | purified caspase-3, Z-DEVD-aminoluciferin luminescence, 60 min;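 active = mean inhibition above about 50%, limit read from the data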;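 also: plate controls were enzyme with DMSO for no effect and wells without caspase-3 for full effect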
Target sequence (P42574 28-227 limits assumed): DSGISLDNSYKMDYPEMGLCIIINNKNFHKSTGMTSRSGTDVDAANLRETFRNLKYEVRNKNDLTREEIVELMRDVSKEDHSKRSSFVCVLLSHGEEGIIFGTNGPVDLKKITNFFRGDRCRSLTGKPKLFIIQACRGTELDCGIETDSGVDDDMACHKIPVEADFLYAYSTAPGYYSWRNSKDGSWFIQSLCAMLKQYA
SENP luc ctr: interferes with luciferase luminescence in SENP counter-screen; shares compounds with SENP7 inh; Pre-incubated SENP8/Z-RLRGG-aminoluciferin, luciferase luminescence interference; inhibition, % at 12.5 µM; hit rate 39% among 6,200;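 active = mean inhibition above about 50% when retested at one dose, limit read from the data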;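 also: plate controls were DMSO wells with completed reaction for no effect and substrate without enzyme for full effect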
Apaf-1 inh conf: Apaf-1 inhibition, single-dose confirmed | shares compounds with Apaf-1 inh | reconstituted apoptosome, caspase-3 DEVD-Rh110 fluorescence | inhibition, % at 20 µM | hit rate 25% among 1,800;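 active = mean inhibition of at least 40% at 20 µM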;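 also: plate controls were DMSO wells for no effect and DEVD-CHO caspase inhibitor control wells for full effect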
Rh110 interf inh: interferes with Rh110 fluorescence, flagging false Apaf-1 inhibitors. Rh110 fluorescence interference, quenched caspase reaction. shares compounds with Apaf-1 inh. activation (fluorescence interference), % at 20 µM. 1,800 tested, under 10 active;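 active = signal rise of 40% or more at 20 µM, treated as a fluorescence artifact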
Fluor interf inh: Apaf-1 inhibitor counter-screen fluorescence artifact. shares compounds with Apaf-1 inh. 460 tested, under 10 active. IC50, µM. AID 588538. fluorescence interference counterscreen, Apaf-1 assay format; call rule not given here
Numbers without * were called inactive; . = no result shown. Only some compounds are listed: those with a hit (about 3.1% of all), similar ones and a draw of the others.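 The calls were made as follows, unless noted: active = mean inhibition above about 50% in the one-dose retest (limit read from the data); inactive = the rest.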

SMILES	Apaf-1 inh	SENP8 block-1	SENP8 block-2	SENP7 inh	UBC13 polyUb	SENP6 inh	SENP8 confirm	SENP6 confirm	SENP7 conf	Casp3 select	SENP luc ctr	Apaf-1 inh conf	Rh110 interf inh	Fluor interf inh
ON=Cc1ccnc2ccccc12	.	-12	.	.	.	.	.	.	.	.	.	.	.	.
COc1ccc(N(CC(=O)NC2CC3CCC2C3)S(=O)(=O)c2ccc(C)cc2)cc1Cl (stereo not drawn)	.	11	.	.	.	.	.	.	.	.	.	.	.	.
COc1cc(-c2ccc(Nc3ccccc3C(=O)O)c(OC)c2)ccc1Nc1ccccc1C(=O)O	48*	30	60*	3	-3	74*	-9	55*	24	8	69*	49*	0	>100
Cc1cc(OCC(=O)NCCN2CCOCC2)cc(C)c1Cl	-5	15	-3	-12	0	-4	.	.	.	.	.	.	.	.
CN1C(=S)SC(N(O)C(=O)Nc2ccccc2)C1(C)C (stereo not drawn)	-8	17	5	4	11	8	.	.	.	.	.	.	.	.
COCCc1ccc(OC2(C)CCN(Cc3ccc(OC)c4ccccc34)C2)cc1 (stereo not drawn)	.	14	.	.	.	.	.	.	.	.	.	.	.	.
C[C@H]1CN([C@@H](C)CO)C(=O)c2cc(Br)cnc2O[C@@H]1CN(C)S(C)(=O)=O	.	18	.	.	.	.	.	.	.	.	.	.	.	.
Cc1ccc(C(=O)NC2(O)C(=O)c3ccccc3C2=O)cc1C	97*	100*	64*	60*	-39	64*	70*	85*	74*	2	5	93*	-5	>100
O=c1[nH]c(N2CCOCC2)cc2ccccc12	93*	-498	87*	96*	-6	91*	46	76*	61*	37	7	74*	2	>100
CCC(=O)N(C1=C(NC)C(=O)c2ccccc2C1=O)C(C)C	69*	59*	3	33	-83	87*	28	50	23	40	1	49*	-1	>100
CCCCNc1c(-c2cccc(SC(C)CC)c2)nc2ccc(Cl)cn12 (stereo not drawn)	31	-483	-10	0	14	-9	.	.	.	.	.	.	.	.
COc1ccccc1NC(=S)Nc1cccc2cnccc12	97*	-122	1	81*	-22	91*	-11	10	-4	4	1	10	3	.
CC(C)Cn1c(N)c(C(=O)NCC2CCCO2)c2nc3ccccc3nc21 (stereo not drawn)	65*	-455	76*	-2	-7	76*	5	16	6	-2	-3	30	10	.
CC(=O)N1CCn2c3c(c(=O)c4cc(C)ccc42)CCC31 (stereo not drawn)	73*	-103	43	28	-14	55*	14	24	5	2	-1	17	-1	.
CN(C)c1ccc(/C=C/c2ccc3ccccc3n2)cc1	.	-290	.	.	.	.	.	.	.	.	.	.	.	.
CCCCn1c(NC(=O)c2ccc(Br)o2)c(S(=O)(=O)c2ccccc2)c2nc3ccccc3nc21	71*	-286	86*	49	-47	87*	-3	40	12	-5	-4	31	-2	.
